Laboratory results taken from ChEMBL document CHEMBL1649175, “Lack of a clinically important effect of moderate hepatic insufficiency and severe renal insufficiency on raltegravir pharmacokinetics” (Antimicrob Agents Chemother, 2009).

Tests used:
[1] = Cmax in healthy human at 400 mg, po administered as single dose; format: ADME, organism-based; set-up: dose 400 mg, route oral; conditions: in vivo
Method in brief: (§1)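 Single 400-mg oral dose given fasted (fasting stated for the renal study). Assay: validated reverse-phase HPLC-MS/MS, LLOQ 2 ng/ml, range 2 to 1,000 ng/ml. AUC0-∞ = AUC0-last by linear/log trapezoid plus extrapolation. Cmax is read from the data. C12 is the nominal 12-h concentration. Values converted to nM (MW 444.4).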

Homo sapiens [2] = experiment: Toxicity in human assessed as headache at 400 mg, po administered as single dose; format: organism-based; conditions: in vivo
Method in brief: (§2)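 Safety assessed throughout each study by clinical and laboratory evaluations after a single 400-mg oral dose. Relatedness of adverse experiences to the drug was judged by the investigator.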

Homo sapiens [3] = experiment: Ratio of plasma concentration in patient with hepatic insufficiency to plasma concentration in healthy human at 400 mg, po administered as single dose measured at 12 hrs post dose; format: ADME, organism-based; conditions: in vivo
Method in brief: (§3)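 Geometric mean ratio, patients/matched healthy controls, for AUC0-∞, Cmax and C12 after a single 400-mg oral dose. Data are natural-log transformed. 90% CIs come from ANCOVA least-squares means, with population and sex as fixed effects and age and BMI as covariates, then exponentiated. n = 8 per group.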

[4] = Primary phase half life in patient with severe renal insufficiency at 400 mg, po administered as single dose; format: ADME, organism-based; conditions: human, in vivo
Method in brief: (§4)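 Single 400-mg oral raltegravir dose, fasted (stated for study II); patients and matched healthy controls. Plasma sampled at 0–72 h (to 96 h in hepatic study only), quantified by validated reverse-phase HPLC-MS/MS (LLOQ 2 ng/ml), converted to nM (MW 444.4). Profiles fit biexponentially (Gauss-Newton, Levenberg-Hartley; weighting 1/predicted concentration²); each phase t1/2 = ln(2)/rate constant.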

[5] = AUC (0 to infinity) in patient with severe renal insufficiency at 400 mg, po administered as single dose; format: ADME, organism-based; set-up: dose 400 mg, route oral, time infinity; conditions: human, plasma; method in brief: as §1
[6] = Renal clearance in healthy human at 400 mg, po administered as single dose; format: ADME, organism-based, Kidney; conditions: in vivo, read-out: CL_renal
Method in brief: (§5)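 Renal study, 10 patients plus 10 matched controls. Urine collected predose and at 0–4, 4–8, 8–12 and 12–24 h after a fasted 400-mg oral dose. Urine diluted and injected directly for HPLC-MS/MS (LLOQ 0.25 µg/ml, range 0.25–25 µg/ml). fe = total amount excreted unchanged ÷ dose × 100%. CLR = […] ÷ plasma AUC0-24.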

Homo sapiens [7] = experiment: Drug level in patient with severe renal insufficiency assessed as recovery of unchanged drug at 400 mg, po administered as single dose; format: ADME, organism-based; conditions: in vivo; method in brief: as §5
[8] = Plasma concentration in healthy human at 400 mg, po administered as single dose measured at 12 hrs post dose; format: ADME, organism-based; conditions: read-out: Activity; method in brief: as §1
[9] = Terminal half life in patient with severe renal insufficiency at 400 mg, po administered as single dose; format: ADME, organism-based; conditions: human, in vivo; method in brief: as §4
[10] = Plasma concentration in patient with severe renal insufficiency at 400 mg, po administered as single dose measured at 12 hrs post dose; format: ADME, organism-based; conditions: human, read-out: Activity; method in brief: as §1
[11] = AUC (0 to infinity) in healthy human at 400 mg, po administered as single dose; format: ADME, organism-based; set-up: dose 400 mg, route oral, time infinity; conditions: plasma; method in brief: as §1
[12] = Renal clearance in patient with severe renal insufficiency at 400 mg, po administered as single dose; format: ADME, organism-based, Kidney; conditions: human, in vivo, read-out: CL_renal; method in brief: as §5
[13] = Cmax in patient with hepatic insufficiency at 400 mg, po administered as single dose; format: ADME, organism-based; set-up: dose 400 mg, route oral; conditions: human, in vivo; method in brief: as §1
[14] = Plasma concentration in patient with hepatic insufficiency at 400 mg, po administered as single dose measured at 12 hrs post dose; format: ADME, organism-based; conditions: human, read-out: Activity; method in brief: as §1
[15] = Primary phase half life in patient with hepatic insufficiency at 400 mg, po administered as single dose; format: ADME, organism-based; conditions: human, in vivo; method in brief: as §4
[16] = Primary phase half life in healthy human at 400 mg, po administered as single dose; format: ADME, organism-based; conditions: in vivo; method in brief: as §4
[17] = Tmax in patient with hepatic insufficiency at 400 mg, po administered as single dose; format: ADME, organism-based; conditions: human, in vivo
Method in brief: (§6)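 Tmax is taken by inspection of the plasma concentration data, using nominal sampling times. Single 400-mg oral dose; plasma sampled from 0 to 72 h, or to 96 h in the hepatic study. Raltegravir is measured by validated reverse-phase HPLC-MS/MS (LLOQ 2 ng/ml).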

[18] = Terminal half life in healthy human at 400 mg, po administered as single dose; format: ADME, organism-based; conditions: in vivo; method in brief: as §4
Homo sapiens [19] = experiment: Toxicity in human assessed as mouth ulceration at 400 mg, po administered as single dose; format: organism-based; conditions: in vivo; method in brief: as §2
[20] = Tmax in patient with severe renal insufficiency at 400 mg, po administered as single dose; format: ADME, organism-based; conditions: human, in vivo; method in brief: as §6
[21] = Terminal half life in patient with hepatic insufficiency at 400 mg, po administered as single dose; format: ADME, organism-based; conditions: human, in vivo; method in brief: as §4
[22] = AUC (0 to infinity) in patient with hepatic insufficiency at 400 mg, po administered as single dose; format: ADME, organism-based; set-up: dose 400 mg, route oral, time infinity; conditions: human, plasma; method in brief: as §1
Homo sapiens [23] = experiment: Ratio of plasma concentration in patient with hepatic insufficiency to plasma concentration in healthy human at 400 mg, po administered as single dose; format: ADME, organism-based; conditions: in vivo; method in brief: as §3
[24] = Cmax in patient with severe renal insufficiency at 400 mg, po administered as single dose; format: ADME, organism-based; set-up: dose 400 mg, route oral; conditions: human, in vivo; method in brief: as §1
Homo sapiens [25] = experiment: Ratio of Cmax in patient with severe renal insufficiency to Cmax in healthy human at 400 mg, po administered as single dose; format: ADME, organism-based; conditions: in vivo
Method in brief: (§7)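 Single 400-mg oral raltegravir dose to patients (moderate hepatic or severe renal insufficiency) and matched healthy controls; plasma raltegravir measured by HPLC-MS/MS. Cmax read by inspection, ln-transformed. Geometric mean ratio (patient/healthy) with 90% CI from ANCOVA least-squares means: population and sex fixed effects, age and BMI covariates.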

Homo sapiens [26] = experiment: Ratio of Cmax in patient with hepatic insufficiency to Cmax in healthy human at 400 mg, po administered as single dose; format: ADME, organism-based; conditions: in vivo; method in brief: as §7

With `Cc1nnc(C(=O)NC(C)(C)c2nc(C(=O)NCc3ccc(F)cc3)c(O)c(=O)n2C)o1` [RALTEGRAVIR] the Cmax [1] was 5680 nM, the Activity (Homo sapiens [2]) was “Toxic” and the Activity (Homo sapiens [3]) was 1.26 nM. It also gave a half-life [4] of 1.38 h, an AUC(0-inf) [5] of 16.8 µM·h and a CL renal [6] of 31.5 mL/min. The “fold change (FC)” value (Homo sapiens [7]) was 0.5, the concentration at 12 h [8] was 106 nM and the half-life [9] was 17.2 h. It also gave a concentration at 12 h [10] of 135 nM, an AUC(0-inf) [11] of 19.7 µM·h and a CL renal [12] of 2.7 mL/min. The Cmax [13] was 4410 nM, the concentration at 12 h [14] was 143 nM and the half-life [15] was 1.49 h. For the same compound, the half-life [16] was 1.1 h, the Tmax [17] was 2.5 h and the half-life [18] was 9.3 h. For the same compound, the Activity (Homo sapiens [19]) was “Toxic”, the Tmax [20] was 3.5 h and the half-life [21] was 7 h. It also gave an AUC(0-inf) [22] of 17.7 µM·h, an Activity (Homo sapiens [23]) of 1.26 nM and a Cmax [24] of 3850 nM. For the same compound, the Cmax (Ratio) (Homo sapiens [25]) was 0.68 and the Cmax (Ratio) (Homo sapiens [26]) was 0.63.
